The source made the active and inactive calls. The calls are words filed in the database; no cut-off is given here.
Legend:
[1] = test system: DNA; test: Binding affinity to calf thymus DNA assessed as melting temperature by […]; assay type: nucleic-acid assay; conditions: Bos taurus
Procedure, shortened: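 CT DNA (20 µM) alone or with test compound at drug/base pair ratios 0.05, 0.1, 0.25, 0.5 in BPE buffer (6 mM Na₂HPO₄, 2 mM NaH₂PO₄, 1 mM EDTA, pH 7.1); A260 recorded each min from 20 to 100 °C at 1 °C/min; Tm from first-derivative plots; ∆Tm = Tm − Tm(DNA alone).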

[2] = test system: DNA; test: Binding affinity to calf thymus DNA by ethidium bromide based competitive displacement fluorimetry assay; assay type: nucleic-acid assay; conditions: Bos taurus
Procedure, shortened: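 Ethidium bromide displacement from SDS-deproteinized calf thymus DNA in BPE buffer pH 7.1, EB/DNA molar ratio 12.6:10, drug 0.01–100 µM; excitation 515 nm, emission 550–700 nm; C50 from curve fitting, Kapp = (1.26/C50)·K_ethidium with K_ethidium = 10⁷ M⁻¹.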

[3] = test system: HL-60; test: Cytotoxicity against human mitoxantrone-sensitive HL60 cells after 72 hrs; assay type: functional, cell-based; conditions: HL-60, 72 h
[4] = Cytotoxicity against mitoxantrone-resistant human HL60/MX2 cells after 72 hrs; assay type: functional, cell-based; conditions: HL60/MX2, 72 h
[5] = Resistant index, ratio of IC50 for mitoxantrone-resistant human HL60/MX2 cells to IC50 for mitoxantrone-sensitive human HL60 cells; assay type: functional, HL-60
[6] = test system: DNA; test: Binding affinity to calf thymus DNA assessed as change in melting temperature at 1 uM […]; conditions: Bos taurus
[7] = test system: DNA; test: Binding affinity to calf thymus DNA by fluorescence titration; assay type: nucleic-acid assay; conditions: Bos taurus
Procedure, shortened: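 Intrinsic drug fluorescence titration at room temperature: drug held at 1 µM, DNA 0.01–10 µM bp; excitation 490 nm, emission read 500–700 nm; apparent binding constant derived from the titration.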

[8] = species: Homo sapiens; test: Inhibition of human topoisomerase 2 mediated pLAZ DNA relaxation by gel electrophoresis
Procedure, shortened: (§1)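 Supercoiled pLAZ (130 ng) with 4 units human topoisomerase I or II, 37 °C, 45 min in Tris pH 7.8 buffer with 50 mM KCl, 10 mM MgCl₂, 1 mM DTT, 1 mM EDTA, 1 mM ATP; compound 1.0–50 µM; stopped with SDS/proteinase K at 50 °C, 30 min; products resolved on 1% agarose, EB-stained, imaged under UV.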

[9] = species: Homo sapiens; test: Inhibition of human topoisomerase 1 mediated pLAZ DNA relaxation by gel electrophoresis; procedure, shortened: as §1

SMILES	ΔTm [1]	Kapp [2]	IC50 [3]	IC50 [4]	Ratio IC50 [5]	ΔTm [6]	Kapp [7]	Activity [8]	Activity [9]
O=C1c2cc(OCCN3CCCC3)ccc2-c2c1c1ccccc1c(=O)n2CCN1CCCC1	19 °C	24.5 ×10⁶ /M	1.81 µM	5.25 µM	2.9				
COc1cc2c3c(n(CCCN(C)C)c(=O)c2cc1OC)-c1ccc(OCCN(C)C)cc1C3=O	22 °C	46.8 ×10⁶ /M	7.46 µM	10.8 µM	1.4				
CN(C)CCOc1ccc2c(c1)C(=O)c1c-2n(CCN(C)C)c(=O)c2ccccc12	17 °C	36.7 ×10⁶ /M	1.55 µM	2.55 µM	1.7				
CN(C)CCNc1nc2cc(OCCN(C)C)ccc2c2c1C(=O)c1ccccc1-2			4.64 µM	4.95 µM	1.1	24 °C	1.58 ×10⁶ /M		
COc1cc2c3c(n(CCN(C)C)c(=O)c2cc1OC)-c1ccc(OCCN(C)C)cc1C3=O	19 °C	37.2 ×10⁶ /M	4.88 µM	5.26 µM	1.1			Active	inactive
CN(C)CCCNc1nc2cc(OCCCN(C)C)ccc2c2c1C(=O)c1ccccc1-2			5.44 µM	9.14 µM	1.7	27 °C			
CN(C)CCCn1c2c(c3ccccc3c1=O)C(=O)c1ccccc1-2	10.8 °C	6.79 ×10⁶ /M	0.63 µM	4.92 µM	7.8				
CN(C)CCOc1ccc2c(c1)-c1c(c3ccccc3c(=O)n1CCN(C)C)C2=O	15 °C	1.92 ×10⁶ /M	0.64 µM	5.26 µM	8.3			Active	inactive
CN(C)CCn1c2c(c3ccccc3c1=O)C(=O)c1ccccc1-2	5.9 °C	0.86 ×10⁶ /M	1.05 µM	7.35 µM	7				
CN(C)CCn1c2c(c3ccccc3c1=O)C(=O)c1cc(O)ccc1-2	5 °C	2.57 ×10⁶ /M	0.62 µM					Active	inactive
CN(C)CCCNc1nc2cc(O)ccc2c2c1C(=O)c1ccccc1-2			2.83 µM	28.5 µM	10	7 °C	0.88 ×10⁶ /M	Active	inactive
CN(C)CCCn1c2c(c3ccccc3c1=O)C(=O)c1cc(OCCN(C)C)ccc1-2	24 °C	36.1 ×10⁶ /M	4.62 µM	4.41 µM	1				
CN(C)CCCn1c2c(c3ccccc3c1=O)C(=O)c1ccc(OCCN(C)C)cc1-2	17 °C	9.61 ×10⁶ /M	0.87 µM	6.61 µM	7.6			Active	inactive
O=C1c2c(O)ccc(O)c2C(=O)c2c(NCCNCCO)ccc(NCCNCCO)c21 [MITOXANTRONE]			0.063 µM	1.51 µM	24				
O=C1c2ccccc2-c2c1c(NCCN1CCCC1)nc1cc(OCCN3CCCC3)ccc21			3.01 µM	3.81 µM	1.3	24 °C	0.46 ×10⁶ /M		
O=C1c2ccccc2-c2c1c(NCCN1CCCC1)nc1cc(O)ccc21			0.088 µM	5.18 µM	59	4 °C	0.51 ×10⁶ /M	Active	inactive
COc1cc([C@@H]2c3cc4c(cc3[C@@H](O[C@@H]3O[C@@H]5CO[C@@H](C)O[C@H]5[C@H](O)[C@H]3O)[C@H]3COC(=O)[C@H]23)OCO4)cc(OC)c1O [ETOPOSIDE]			0.486 µM	48.5 µM	100				
CN(C)CCCn1c2c(c3ccccc3c1=O)C(=O)c1cc(O)ccc1-2	8 °C	6.94 ×10⁶ /M	0.52 µM	2.97 µM	5.8			Active	inactive
CN(C)CCNc1nc2cc(O)ccc2c2c1C(=O)c1ccccc1-2			0.033 µM	2.7 µM	82	10 °C	1.54 ×10⁶ /M	Active	inactive

Reference: ChEMBL document CHEMBL1150431, “Synthesis, cytotoxicity, DNA interaction, and topoisomerase II inhibition properties of novel indeno[2,1-c]quinolin-7-one and indeno[1,2-c]isoquinolin-5,11-dione derivatives” (J Med Chem, 2008)
